Measured values reported in article PMC8295177 (Cancer discovery, 2021).
Values joined by “and” are separate entries in the source; they are usually repeats but may differ in a detail not shown here. Equal entries are not always repeated.

Experiments:
[1] = system: patients with advanced NSCLC refractory to standard therapies; assay: Phase 1 dose-escalation study; format: in vivo
[2] = Plasma pharmacokinetics of mobocertinib in dose-escalation patients; format: in vivo, human; details: oral
Method in brief: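 Patients with NSCLC took oral capsules once daily in continuous 28-day cycles. Plasma was sampled at prespecified times after the first dose (Cycle 1, Day 1) and at steady state (Cycle 2, Day 1). Drug and active metabolites were quantified by validated LC-MS. Tmax, Cmax and AUC0–24 came from noncompartmental analysis. Effective half-life was derived from accumulation as a geometric mean.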

[3] = system: patients treated with mobocertinib 160 mg daily; assay: Safety and tolerability; format: in vivo, human; details: for Treatment-related TEAE Anemia, Any Grade / Treatment-related TEAE Anemia, Grade ≥3 / Treatment-related TEAE Decreased appetite, Any Grade / Treatment-related TEAE Decreased appetite, Grade ≥3 / Treatment-related TEAE Dermatitis acneiform, Any Grade / Treatment-related TEAE Dermatitis acneiform, Grade ≥3 / Treatment-related TEAE Diarrhea, Any Grade / Treatment-related TEAE Diarrhea, Grade ≥3 / Treatment-related TEAE Dry skin, Any Grade / Treatment-related TEAE Dry skin, Grade ≥3 / Treatment-related TEAE Dyspepsia, Any Grade / Treatment-related TEAE Dyspepsia, Grade ≥3 / Treatment-related TEAE Fatigue, Any Grade / Treatment-related TEAE Fatigue, Grade ≥3 / Treatment-related TEAE GERD, Any Grade / Treatment-related TEAE GERD, Grade ≥3 / Treatment-related TEAE Increased lipase, Any Grade / Treatment-related TEAE Increased lipase, Grade ≥3 / Treatment-related TEAE Nausea, Any Grade / Treatment-related TEAE Nausea, Grade ≥3 / Treatment-related TEAE Paronychia, Any Grade / Treatment-related TEAE Paronychia, Grade ≥3 / Treatment-related TEAE Pruritus, Any Grade / Treatment-related TEAE Pruritus, Grade ≥3 / Treatment-related TEAE Rash maculo-papular, Any Grade / Treatment-related TEAE Rash maculo-papular, Grade ≥3 / Treatment-related TEAE Rash, Any Grade / Treatment-related TEAE Rash, Grade ≥3 / Treatment-related TEAE Stomatitis, Any Grade / Treatment-related TEAE Stomatitis, Grade ≥3 / Treatment-related TEAE Vomiting, Any Grade / Treatment-related TEAE Vomiting, Grade ≥3: number (%) of patients
Method in brief: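 Safety pooled phase 1 and phase 2 patients who received at least one dose at an initial 160 mg daily, given orally in continuous 28-day cycles. Treatment-related TEAEs were tallied at any grade and at grade ≥3. The EGFRex20ins NSCLC subgroup came from dose escalation plus expansion cohort 1. Grade 3–4 toxicity led to withholding the drug, with up to two dose reductions allowed.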

[4] = system: previously treated NSCLC with EGFRex20ins mutations; assay: Investigator-assessed antitumor activity; format: in vivo, human; details: for Best confirmed response: Stable disease: observed ≥6 weeks after first dose
[5] = 28 patients with EGFRex20ins mutations treated at 160 mg daily
[6] = 136 patients treated at 160 mg daily
[7] = all patients treated at 160 mg daily (n=136)
[8] = patients with EGFRex20ins treated at 160 mg daily (n=28)
[9] = 80 mg total daily dose (n=9), includes 80 mg daily and 40 mg twice daily

C=CC(=O)Nc1cc(Nc2ncc(C(=O)OC(C)C)c(-c3cn(C)c4ccccc34)n2)c(OC)cc1N(C)CCN(C)C [mobocertinib]
recommended phase 2 dose (RP2D) ([1]; human, in vivo, po, 28 days): 160 mg daily | maximum tolerated dose (MTD) ([1]; oral, 28-day cycles, dose escalation 5-180 mg daily): 160 mg daily | half-life ([2]; human, plasma): 11 to 17 h | exposure (AUC0–24) dose dependence ([2]; dose range 5 mg to 180 mg daily): approximately dose-proportional | patients with AEs leading to discontinuation [3, 5]: 25% | patients with AEs requiring dose interruption [3, 5]: 57% | patients with AEs requiring dose reduction [3, 5]: 18% | patients who experienced a treatment-emergent adverse event (TEAE) [3, 6]: 99% | patients with TEAEs considered related to mobocertinib treatment [3, 6]: 96% | patients with TEAEs requiring discontinuation [3, 6]: 16% | patients with TEAEs requiring dose interruption [3, 6]: 54% | patients with TEAEs requiring dose reduction [3, 6]: 17% | patients with grade 3 or higher treatment-related TEAEs [3, 6]: 40% | patients with serious treatment-related TEAEs [3, 6]: 13% | serious treatment-related TEAE diarrhea, patients [3, 6]: 4% | serious treatment-related TEAE vomiting, patients [3, 6]: 4% | treatment-related diarrhea, any grade, patients [3, 6]: 83% | treatment-related diarrhea, grade ≥3, patients [3, 6]: 21% | treatment-related nausea, any grade, patients [3, 6]: 43% | treatment-related rash, any grade, patients [3, 6]: 33% | treatment-related vomiting, any grade, patients [3, 6]: 26% | diarrhea leading to discontinuation, patients ([3]; 136 patients treated at 160 mg daily (7/136)): 5% | Treatment-related TEAE Anemia, Any Grade [3, 7]: 19 (14) | Treatment-related TEAE Anemia, Grade ≥3 [3, 7]: 3 (2) | Treatment-related TEAE Decreased appetite, Any Grade [3, 7]: 29 (21) | Treatment-related TEAE Decreased appetite, Grade ≥3 [3, 7]: 1 (1) | Treatment-related TEAE Dermatitis acneiform, Any Grade [3, 7]: 19 (14) | Treatment-related TEAE Dermatitis acneiform, Grade ≥3 [3, 7]: 1 (1) | Treatment-related TEAE Diarrhea, Any Grade [3, 7]: 113 (83) | Treatment-related TEAE Diarrhea, Grade ≥3 [3, 7]: 28 (21) | Treatment-related TEAE Dry skin, Any Grade [3, 7]: 30 (22) | Treatment-related TEAE Dry skin, Grade ≥3 [3, 7]: 0 | Treatment-related TEAE Dyspepsia, Any Grade [3, 7]: 16 (12) | Treatment-related TEAE Dyspepsia, Grade ≥3 [3, 7]: 0 | Treatment-related TEAE Fatigue, Any Grade [3, 7]: 28 (21) | Treatment-related TEAE Fatigue, Grade ≥3 [3, 7]: 2 (1) | Treatment-related TEAE GERD, Any Grade [3, 7]: 17 (13) | Treatment-related TEAE GERD, Grade ≥3 [3, 7]: 0 | Treatment-related TEAE Increased lipase, Any Grade [3, 7]: 15 (11) | Treatment-related TEAE Increased lipase, Grade ≥3 [3, 7]: 7 (5) | Treatment-related TEAE Nausea, Any Grade [3, 7]: 58 (43) | Treatment-related TEAE Nausea, Grade ≥3 [3, 7]: 5 (4) | Treatment-related TEAE Paronychia, Any Grade [3, 7]: 22 (16) | Treatment-related TEAE Paronychia, Grade ≥3 [3, 7]: 0 | Treatment-related TEAE Pruritus, Any Grade [3, 7]: 14 (10) | Treatment-related TEAE Pruritus, Grade ≥3 [3, 7]: 0 | Treatment-related TEAE Rash maculo-papular, Any Grade [3, 7]: 22 (16) | Treatment-related TEAE Rash maculo-papular, Grade ≥3 [3, 7]: 1 (1) | Treatment-related TEAE Rash, Any Grade [3, 7]: 45 (33) | Treatment-related TEAE Rash, Grade ≥3 [3, 7]: 1 (1) | Treatment-related TEAE Stomatitis, Any Grade [3, 7]: 28 (21) | Treatment-related TEAE Stomatitis, Grade ≥3 [3, 7]: 5 (4) | Treatment-related TEAE Vomiting, Any Grade [3, 7]: 36 (26) | Treatment-related TEAE Vomiting, Grade ≥3 [3, 7]: 5 (4) | Treatment-related TEAE Anemia, Any Grade [3, 8]: 5 (18) | Treatment-related TEAE Anemia, Grade ≥3 [3, 8]: 0 | Treatment-related TEAE Decreased appetite, Any Grade [3, 8]: 11 (39) | Treatment-related TEAE Decreased appetite, Grade ≥3 [3, 8]: 0 | Treatment-related TEAE Dermatitis acneiform, Any Grade [3, 8]: 5 (18) | Treatment-related TEAE Dermatitis acneiform, Grade ≥3 [3, 8]: 0 | Treatment-related TEAE Diarrhea, Any Grade [3, 8]: 23 (82) | Treatment-related TEAE Diarrhea, Grade ≥3 [3, 8]: 9 (32) | Treatment-related TEAE Dry skin, Any Grade [3, 8]: 5 (18) | Treatment-related TEAE Dry skin, Grade ≥3 [3, 8]: 0 | Treatment-related TEAE Dyspepsia, Any Grade [3, 8]: 6 (21) | Treatment-related TEAE Dyspepsia, Grade ≥3 [3, 8]: 0 | Treatment-related TEAE Fatigue, Any Grade [3, 8]: 4 (14) | Treatment-related TEAE Fatigue, Grade ≥3 [3, 8]: 1 (4) | Treatment-related TEAE GERD, Any Grade [3, 8]: 3 (11) | Treatment-related TEAE GERD, Grade ≥3 [3, 8]: 0 | Treatment-related TEAE Increased lipase, Any Grade [3, 8]: 7 (25) | Treatment-related TEAE Increased lipase, Grade ≥3 [3, 8]: 2 (7) | Treatment-related TEAE Nausea, Any Grade [3, 8]: 11 (39) | Treatment-related TEAE Nausea, Grade ≥3 [3, 8]: 3 (11) | Treatment-related TEAE Paronychia, Any Grade [3, 8]: 8 (29) | Treatment-related TEAE Paronychia, Grade ≥3 [3, 8]: 0 | Treatment-related TEAE Pruritus, Any Grade [3, 8]: 5 (18) | Treatment-related TEAE Pruritus, Grade ≥3 [3, 8]: 0 | Treatment-related TEAE Rash maculo-papular, Any Grade [3, 8]: 7 (25) | Treatment-related TEAE Rash maculo-papular, Grade ≥3 [3, 8]: 1 (4) | Treatment-related TEAE Rash, Any Grade [3, 8]: 13 (46) | Treatment-related TEAE Rash, Grade ≥3 [3, 8]: 0 | Treatment-related TEAE Stomatitis, Any Grade [3, 8]: 6 (21) | Treatment-related TEAE Stomatitis, Grade ≥3 [3, 8]: 2 (7) | Treatment-related TEAE Vomiting, Any Grade [3, 8]: 10 (36) | Treatment-related TEAE Vomiting, Grade ≥3 [3, 8]: 2 (7) | Best confirmed response: Not evaluated ([4]; 80 mg total daily dose (n=9)): 0 n (%) | Best confirmed response: Progressive disease ([4]; 80 mg total daily dose (n=9)): 1 (11) n (%) | Best confirmed response: Complete response [4, 9]: 1 (11) n (%) | Best confirmed response: Partial response [4, 9]: 1 (11) n (%) | Best confirmed response: Stable disease ([4]; 80 mg total daily dose (n=9)): 6 (67) n (%) | confirmed ORR ([4]; 120 mg daily (4/21)): 19% | Best confirmed response: Complete response ([4]; 120 mg daily (n=21)): 1 (5) n (%) | Best confirmed response: Not evaluated ([4]; 120 mg daily (n=21)): 3 (14) n (%) | Best confirmed response: Partial response ([4]; 120 mg daily (n=21)): 3 (14) n (%) | Best confirmed response: Progressive disease ([4]; 120 mg daily (n=21)): 3 (14) n (%) | Best confirmed response: Stable disease ([4]; 120 mg daily (n=21)): 11 (52) n (%) | investigator-assessed confirmed ORR ([4]; 160 mg daily (12/28; 95% CI 24–63%)): 43% | disease control rate ([4]; 160 mg daily (24/28; 95% CI 67–96%)): 86% | Best confirmed response: Complete response ([4]; 160 mg daily (n=28)): 0 n (%) | Best confirmed response: Not evaluated ([4]; 160 mg daily (n=28)): 2 (7) n (%) | Best confirmed response: Partial response ([4]; 160 mg daily (n=28)): 12 (43) n (%) | Best confirmed response: Progressive disease ([4]; 160 mg daily (n=28)): 2 (7) n (%) | Best confirmed response: Stable disease ([4]; 160 mg daily (n=28)): 12 (43) n (%) | median PFS ([4]; 160 mg daily, 28 EGFRex20ins patients (95% CI 4.4–15.6)): 7.3 months and 7 months | median duration of response in confirmed responders ([4]; 160 mg daily, 28 EGFRex20ins patients (95% CI 5.0–not reached)): 14 months and 13.9 months | 12-month event-free rate (PFS) ([4]; 160 mg daily, 28 EGFRex20ins patients (95% CI 16–53%)): 34% | investigator-assessed confirmed ORR ([4]; 160 mg daily, patients with baseline brain metastases (3/12; 95% CI 5–57%)): 25% | median investigator-assessed PFS ([4]; 160 mg daily, patients with baseline brain metastases (95% CI 1.8–15.9)): 3.7 months | 12-month event-free rate (PFS) ([4]; 160 mg daily, patients with baseline brain metastases (95% CI 3–52%)): 23% | investigator-assessed confirmed ORR ([4]; 160 mg daily, patients without baseline brain metastases (9/16; 95% CI 30–80%)): 56% | median duration of response in confirmed responders ([4]; 160 mg daily, patients without baseline brain metastases (95% CI 5.0–16.6)): 13.8 months | 12-month event-free rate (PFS) ([4]; 160 mg daily, patients without baseline brain metastases (95% CI 18–66%)): 43% | confirmed ORR ([4]; 5–40 mg daily (0/12)): 0% | Best confirmed response: Complete response ([4]; 5–40 mg daily (n=12)): 0 n (%) | Best confirmed response: Not evaluated ([4]; 5–40 mg daily (n=12)): 2 (17) n (%) | Best confirmed response: Partial response ([4]; 5–40 mg daily (n=12)): 0 n (%) | Best confirmed response: Progressive disease ([4]; 5–40 mg daily (n=12)): 7 (58) n (%) | confirmed ORR ([4]; 5–40 mg daily (n=12)): 0 [0–26] n (%) [95% CI] | Best confirmed response: Stable disease ([4]; 5–40 mg daily (n=12)): 3 (25) n (%) | confirmed ORR ([4]; 80-mg total daily dose (2/9)): 22%
